Active and inactive are the calls of the source. The calls are words filed in the database; no cut-off is given here.
Assays:
C6 [1] = assay: Cytotoxicity against rat C6 cells assessed as decrease in cell viability after 24 hrs by MTT assay; assay type: functional, cell-based; settings: C6, 24 h
Summary of the method: (§1)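 Viability was read as cellular MTT reduction. Cisplatin and GSK690693 were run as reference controls. IC50 values were derived for each cell line.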

A549 [2] = assay: Cytotoxicity against human A549 cells assessed as decrease in cell viability after 24 hrs by MTT assay; assay type: functional, cell-based; settings: A549, 24 h; summary of the method: as §1
NIH3T3 = assay: Cytotoxicity against mouse NIH/3T3 cells assessed as decrease in cell viability after 24 hrs by MTT assay; assay type: cell-based; settings: NIH3T3, 24 h; summary of the method: as §1
[3] = Selectivity index, ratio of IC50 for mouse NIH/3T3 cells to IC50 for rat C6 cells; assay type: toxicity; settings: NIH/3T3 cells versus C6 cells, read-out: Ratio IC50
Summary of the method: (§2)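 Selectivity index = IC50 for NIH/3T3 normal fibroblasts / IC50 for the cancer line (A549 or C6). […] An IC50 above 403.00 was taken as 403.00.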

[4] = Selectivity index, ratio of IC50 for mouse NIH/3T3 cells to IC50 for human A549 cells; assay type: toxicity; settings: NIH/3T3 cells versus A549 cells, read-out: Ratio IC50; summary of the method: as §2
[5] = molecular target: RAC-alpha serine/threonine-protein kinase (Rattus norvegicus, UniProt P47196); assay: Inhibition of Akt in rat C6 cells after 24 hrs by ELISA; assay type: cell-based
Summary of the method: (§3)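 In-cell colorimetric ELISA: 10,000 cells/well were treated 24 h, then fixed in 4% formaldehyde for 15 min, permeabilised, quenched and blocked. Primary antibody ran overnight at 4 °C, then HRP conjugate for 30 min, then TMB; absorbance was read at 450 nm. Wells were in triplicate and blank-subtracted. Activity is relative to untreated cells; IC50 came from graphs of three concentrations.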

C6 [6] = assay: Induction of apoptosis in rat C6 cells assessed as early/late apoptotic cells at IC50 after 24 hrs by Annexin V-FITC/PI staining based flow cytometry (reference value: 8%); assay type: functional
C6 [7] = assay: Induction of apoptosis in rat C6 cells assessed as viable cells at IC50 after 24 hrs by Annexin V-FITC/PI staining based flow cytometry (reference value: 90%); assay type: functional
A549 [8] = assay: Induction of apoptosis in human A549 cells assessed as early/late apoptotic cells at IC50 after 24 hrs by Annexin V-FITC/PI staining based flow cytometry (reference value: 7.1%); assay type: functional
A549 [9] = assay: Induction of apoptosis in human A549 cells assessed as viable cells at IC50 after 24 hrs by Annexin V-FITC/PI staining based flow cytometry (reference value: 89%); assay type: functional
C6 [10] = assay: Induction of mitochondrial membrane potential loss in rat C6 cells assessed as intact mitochondrial membrane potential at IC50 measured after 24 hrs by JC-1 staining based flow cytometric analysis (reference value: 80%); assay type: functional
C6 [11] = assay: Induction of mitochondrial membrane potential loss in rat C6 cells at IC50 measured after 24 hrs by JC-1 staining based flow cytometric analysis (reference value: 19.9%); assay type: functional
A549 [12] = assay: Induction of mitochondrial membrane potential loss in human A549 cells assessed as intact mitochondrial membrane potential at IC50 measured after 24 hrs by JC-1 staining based flow cytometric analysis (reference value: 90.4%); assay type: functional
A549 [13] = assay: Induction of mitochondrial membrane potential loss in human A549 cells at IC50 measured after 24 hrs by JC-1 staining based flow cytometric analysis (reference value: 9.8%); assay type: functional
C6 [14] = assay: Induction of apoptosis in rat C6 cells assessed as caspase-3 negative cell level at IC50 after 24 hrs by FITC-A labeled flow cytometry (reference value: 96.4%); assay type: functional
C6 [15] = assay: Induction of apoptosis in rat C6 cells assessed as caspase-3 positive cell level at IC50 after 24 hrs by FITC-A labeled flow cytometry (reference value: 4.8%); assay type: functional
A549 [16] = assay: Induction of apoptosis in human A549 cells assessed as caspase-3 negative cell level at IC50 after 24 hrs by FITC-A labeled flow cytometry (reference value: 98.1%); assay type: functional
A549 [17] = assay: Induction of apoptosis in human A549 cells assessed as caspase-3 positive cell level at IC50 after 24 hrs by FITC-A labeled flow cytometry (reference value: 2.1%); assay type: functional
[18] = molecular target: RAC-alpha serine/threonine-protein kinase (Homo sapiens, UniProt P31749); assay: Inhibition of Akt in human A549 cells after 24 hrs by ELISA; assay type: cell-based; summary of the method: as §3
Focal adhesion kinase 1 = Focal adhesion kinase 1 (Rattus norvegicus, UniProt O35346); assay: Inhibition of FAK phasphorylation at Tyr397 residues in rat C6 cells after 24 hrs by ELISA; assay type: cell-based
Summary of the method: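 Cell-based colorimetric ELISA in C6 cells treated 24 h: cells were fixed in 4% formaldehyde for 20 min, quenched, and blocked for 1 h. Anti-FAK pTyr397, anti-FAK and anti-GAPDH primaries ran overnight at 4 °C, then HRP secondaries for 1.5 h and substrate for 30 min. OD450 was read in duplicate wells; pFAK was normalised to GAPDH. IC50 came from graphs of three concentrations.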

A549 [19] = assay: Induction of apoptotic morphological alterations in human A549 cells assessed as rounding of cells at IC50 after 24 hrs by transmission electron microscopy; assay type: functional, cell-based
Summary of the method: (§4)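 Cells were fixed in 2.5% glutaraldehyde in 0.1 M PBS pH 7.4 and held overnight at 4 °C, then agar-embedded and post-fixed in 2% osmium tetroxide. They were dehydrated through graded ethanol, embedded in EPON 812, ultrathin-sectioned and examined by transmission electron microscopy.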

A549 [20] = assay: Induction of apoptotic morphological alterations in human A549 cells assessed as disruption of cellular organization at IC50 after 24 hrs by transmission electron microscopy; assay type: functional, cell-based; summary of the method: as §4
A549 [21] = assay: Induction of apoptotic morphological alterations in human A549 cells assessed as cell shrinkage at IC50 after 24 hrs by transmission electron microscopy; assay type: functional, cell-based; summary of the method: as §4
A549 [22] = assay: Induction of apoptotic morphological alterations in human A549 cells assessed as DNA condensation at IC50 after 24 hrs by transmission electron microscopy; assay type: functional, cell-based; summary of the method: as §4
A549 [23] = assay: Induction of apoptotic morphological alterations in human A549 cells assessed as organellar membrane damage at IC50 after 24 hrs by transmission electron microscopy; assay type: functional, cell-based; summary of the method: as §4
C6 [24] = assay: Induction of apoptotic morphological alterations in rat C6 cells assessed as rounding of cells at IC50 after 24 hrs by transmission electron microscopy; assay type: functional, cell-based; summary of the method: as §4
C6 [25] = assay: Induction of apoptotic morphological alterations in rat C6 cells assessed as disruption of cellular organization at IC50 after 24 hrs by transmission electron microscopy; assay type: functional, cell-based; summary of the method: as §4
C6 [26] = assay: Induction of apoptotic morphological alterations in rat C6 cells assessed as cell shrinkage at IC50 after 24 hrs by transmission electron microscopy; assay type: functional, cell-based; summary of the method: as §4
C6 [27] = assay: Induction of apoptotic morphological alterations in rat C6 cells assessed as DNA condensation at IC50 after 24 hrs by transmission electron microscopy; assay type: functional, cell-based; summary of the method: as §4
C6 [28] = assay: Induction of apoptotic morphological alterations in rat C6 cells assessed as organellar membrane damage at IC50 after 24 hrs by transmission electron microscopy; assay type: functional, cell-based; summary of the method: as §4
A549 [29] = assay: Induction of apoptotic morphological alterations in human A549 cells assessed as increase in large vacuoles in cytoplasm containing degraded cellular material at IC50 after 24 hrs by transmission electron microscopy; assay type: functional, cell-based; summary of the method: as §4
A549 [30] = assay: Induction of apoptotic morphological alterations in human A549 cells assessed as membrane damage at IC50 after 24 hrs by transmission electron microscopy; assay type: functional, cell-based; summary of the method: as §4
A549 [31] = assay: Induction of apoptotic morphological alterations in human A549 cells assessed as nuclear fragmentation at IC50 after 24 hrs by transmission electron microscopy; assay type: functional, cell-based; summary of the method: as §4
C6 [32] = assay: Induction of apoptotic morphological alterations in rat C6 cells assessed as chromatin condensation at IC50 after 24 hrs by transmission electron microscopy; assay type: functional, cell-based; summary of the method: as §4
C6 [33] = assay: Induction of apoptotic morphological alterations in rat C6 cells assessed as large vacuoles at IC50 after 24 hrs by transmission electron microscopy; assay type: functional, cell-based; summary of the method: as §4
C6 [34] = assay: Induction of apoptotic morphological alterations in rat C6 cells assessed as membrane damage at IC50 after 24 hrs by transmission electron microscopy; assay type: functional, cell-based; summary of the method: as §4

RAC-alpha serine/threonine-protein kinase (Homo sapiens, UniProt P31749), sequence (P31749 whole entry): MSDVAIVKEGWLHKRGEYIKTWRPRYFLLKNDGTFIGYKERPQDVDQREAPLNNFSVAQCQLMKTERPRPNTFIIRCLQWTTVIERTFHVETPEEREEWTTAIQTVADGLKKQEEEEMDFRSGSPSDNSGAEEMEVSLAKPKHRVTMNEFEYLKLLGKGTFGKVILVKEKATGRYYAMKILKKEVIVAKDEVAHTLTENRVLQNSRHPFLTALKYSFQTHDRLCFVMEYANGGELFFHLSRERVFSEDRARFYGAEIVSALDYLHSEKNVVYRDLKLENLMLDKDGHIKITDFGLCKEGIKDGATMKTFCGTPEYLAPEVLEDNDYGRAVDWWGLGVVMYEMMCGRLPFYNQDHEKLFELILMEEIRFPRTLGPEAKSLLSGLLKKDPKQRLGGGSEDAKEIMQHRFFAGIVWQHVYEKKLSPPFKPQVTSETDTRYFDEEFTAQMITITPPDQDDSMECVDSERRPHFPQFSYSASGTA
RAC-alpha serine/threonine-protein kinase (Rattus norvegicus, UniProt P47196), sequence (P47196 whole entry): as the sequence (P31749 whole entry) above, with S2N, D46E, A50S, K112R, E117T, S137A, K389T, G410N, H415D counted along it
Focal adhesion kinase 1, sequence (O35346 whole entry): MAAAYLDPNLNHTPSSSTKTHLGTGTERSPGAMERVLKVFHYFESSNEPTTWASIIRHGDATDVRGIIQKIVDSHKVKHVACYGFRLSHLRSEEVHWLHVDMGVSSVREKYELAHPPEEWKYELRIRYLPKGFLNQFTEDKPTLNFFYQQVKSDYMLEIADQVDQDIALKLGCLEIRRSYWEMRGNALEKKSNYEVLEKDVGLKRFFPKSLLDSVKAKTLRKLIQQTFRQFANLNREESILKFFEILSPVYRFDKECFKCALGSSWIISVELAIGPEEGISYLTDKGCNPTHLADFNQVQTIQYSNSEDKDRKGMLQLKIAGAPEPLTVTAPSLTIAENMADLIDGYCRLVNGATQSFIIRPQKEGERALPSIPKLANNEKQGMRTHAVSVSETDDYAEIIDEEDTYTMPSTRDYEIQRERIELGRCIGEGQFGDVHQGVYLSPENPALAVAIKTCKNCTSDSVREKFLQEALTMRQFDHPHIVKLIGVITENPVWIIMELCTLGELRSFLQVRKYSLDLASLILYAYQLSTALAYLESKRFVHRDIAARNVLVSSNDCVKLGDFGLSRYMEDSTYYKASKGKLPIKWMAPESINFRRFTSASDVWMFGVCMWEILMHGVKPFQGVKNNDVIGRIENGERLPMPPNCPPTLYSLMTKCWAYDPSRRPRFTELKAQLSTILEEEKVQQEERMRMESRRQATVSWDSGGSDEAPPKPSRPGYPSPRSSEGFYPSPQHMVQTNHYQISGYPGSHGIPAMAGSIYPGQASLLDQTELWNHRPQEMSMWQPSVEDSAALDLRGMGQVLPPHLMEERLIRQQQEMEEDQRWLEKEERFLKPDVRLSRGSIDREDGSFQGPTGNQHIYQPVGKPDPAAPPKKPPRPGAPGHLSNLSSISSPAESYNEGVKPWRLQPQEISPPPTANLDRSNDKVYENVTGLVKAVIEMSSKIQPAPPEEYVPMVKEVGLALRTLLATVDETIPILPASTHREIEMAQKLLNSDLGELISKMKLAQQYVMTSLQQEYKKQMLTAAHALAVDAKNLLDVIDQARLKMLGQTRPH

Compound | IC50 (C6 [1]) [µM] | IC50 (A549 [2]) [µM] | IC50 (NIH3T3) [µM] | selectivity ratio [3] | selectivity ratio [4] | IC50 [5] [µM] | Activity (C6 [6]) [%] | Activity (C6 [7]) [%] | Activity (A549 [8]) [%] | Activity (A549 [9]) [%] | Activity (C6 [10]) [%] | Activity (C6 [11]) [%] | Activity (A549 [12]) [%] | Activity (A549 [13]) [%] | Activity (C6 [14]) [%] | Activity (C6 [15]) [%] | Activity (A549 [16]) [%] | Activity (A549 [17]) [%] | IC50 [18] [µM] | IC50 (Focal adhesion kinase 1) [µM] | other results
Cc1ccc2nc(NC(=O)CSc3nnc(COc4ccc5c(c4)CCCC5)o3)sc2c1 | 108 | 210 | > 403 | > 3.72 | > 1.92 | – | – | – | – | – | – | – | – | – | – | – | – | – | – | – | –
O=C(CSc1nnc(COc2ccc3c(c2)CCCC3)o1)Nc1nc2ccccc2s1 | 153 | 247 | 96.7 | 0.63 | 0.39 | – | – | – | – | – | – | – | – | – | – | – | – | – | – | – | –
CCn1c(-c2nonc2N)nc2c(C#CC(C)(C)O)ncc(OC[C@H]3CCCNC3)c21 [GSK-690693] | 14.5 | 105 | – | – | – | 6.97 | – | – | – | – | – | – | – | – | – | – | – | – | – | – | –
O=C(CSc1nnc(COc2ccc3c(c2)CCCC3)o1)Nc1ncc([N+](=O)[O-])s1 | 66.7 | 115 | > 403 | > 6.04 | > 3.5 | 44.5 | 12.3 | 80.8 | 25.3 | 67.8 | 0.6 | 98 | 2.4 | 95.5 | 90.1 | 11.3 | 95.1 | 5.4 | 138 | 105 | Activity (A549 [19]): Active; Activity (A549 [20]): Active; Activity (A549 [21]): Active; Activity (A549 [22]): Active; Activity (A549 [23]): Active; Activity (C6 [24]): Active; Activity (C6 [25]): Active; Activity (C6 [26]): Active; Activity (C6 [27]): Active; Activity (C6 [28]): Active
O=C(CSc1nnc(COc2ccc3c(c2)CCCC3)o1)Nc1nc2ccc([N+](=O)[O-])cc2s1 | 98.3 | 233 | 336 | 3.41 | 1.44 | – | – | – | – | – | – | – | – | – | – | – | – | – | – | – | –
CCOc1ccc2nc(NC(=O)CSc3nnc(COc4ccc5c(c4)CCCC5)o3)sc2c1 | 93.3 | 283 | > 403 | > 4.32 | > 1.42 | – | – | – | – | – | – | – | – | – | – | – | – | – | – | – | –
COc1ccc2nc(NC(=O)CSc3nnc(COc4ccc5c(c4)CCCC5)o3)sc2c1 | 4.63 | 39.3 | 94.3 | 20.4 | 2.4 | 2.6 | 5 | 92.3 | 12.2 | 71.7 | 24.4 | 74.4 | 69.8 | 27.9 | 69.8 | 33.9 | 76.4 | 25 | 27.5 | 19.5 | Activity (A549 [19]): Active; Activity (A549 [20]): Active; Activity (A549 [21]): Active; Activity (A549 [22]): Active; Activity (A549 [23]): Active; Activity (C6 [24]): Active; Activity (C6 [25]): Active; Activity (C6 [26]): Active; Activity (C6 [27]): Active; Activity (C6 [28]): Active; Activity (A549 [29]): Active; Activity (A549 [30]): Active; Activity (A549 [31]): Active; Activity (C6 [32]): Active; Activity (C6 [33]): Active; Activity (C6 [34]): Active
O=C(CSc1nnc(COc2ccc3c(c2)CCCC3)o1)Nc1nc2ccc(Cl)cc2s1 | 237 | 263 | 247 | 1.04 | 0.94 | – | – | – | – | – | – | – | – | – | – | – | – | – | – | – | –
O=C(CSc1nnc(COc2ccc3c(c2)CCCC3)o1)Nc1nc2ccc(F)cc2s1 | 89.3 | 91.7 | 292 | 3.27 | 3.18 | 165 | 11.9 | 84.9 | 17 | 79.1 | 32.6 | 60.1 | 78.2 | 21 | 90.8 | 11.7 | 93.5 | 7.1 | 98.3 | 118 | Activity (A549 [19]): Active; Activity (A549 [20]): Active; Activity (A549 [21]): Active; Activity (A549 [22]): Active; Activity (A549 [23]): Active; Activity (C6 [24]): Active; Activity (C6 [25]): Active; Activity (C6 [26]): Active; Activity (C6 [27]): Active; Activity (C6 [28]): Active
O=C(CSc1nnc(COc2ccc3c(c2)CCCC3)o1)Nc1nccs1 | 213 | 228 | > 403 | > 1.89 | > 1.76 | – | – | – | – | – | – | – | – | – | – | – | – | – | – | – | –

From ChEMBL document CHEMBL4152328, “Design, synthesis, in vitro and in silico evaluation of a new series of oxadiazole-based anticancer agents as potential Akt and FAK inhibitors” (Eur J Med Chem, 2018)
